Experimental data taken from ChEMBL document CHEMBL1156877, “Discovery of 6-benzyloxyquinolines as c-Met selective kinase inhibitors” (Bioorg Med Chem Lett, 2010).
Values belong to the compound of their own block, whether it stands above or below them.

Key:
[1] = target: Vascular endothelial growth factor receptor 2 (Homo sapiens, UniProt P35968); assay: Inhibition of recombinant KDR by TR-FRET assay
How it was run: (§1)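 Recombinant tyrosine kinase incubated with test compound and substrate peptide/ATP for 90 min at 30 °C; enzyme amount, ATP level, substrate and cation vary by kinase. Reaction stopped, then TR-FRET reagent with europium-labelled anti-phospho-substrate antibody added for 5 min at room temperature; substrate phosphorylation read as time-resolved fluorescence.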

[2] = target: Proto-oncogene tyrosine-protein kinase Src (Homo sapiens, UniProt P12931); assay: Inhibition of recombinant Src by TR-FRET assay; how it was run: as §1
Sequence of Proto-oncogene tyrosine-protein kinase Src (P12931 2-536 limits assumed): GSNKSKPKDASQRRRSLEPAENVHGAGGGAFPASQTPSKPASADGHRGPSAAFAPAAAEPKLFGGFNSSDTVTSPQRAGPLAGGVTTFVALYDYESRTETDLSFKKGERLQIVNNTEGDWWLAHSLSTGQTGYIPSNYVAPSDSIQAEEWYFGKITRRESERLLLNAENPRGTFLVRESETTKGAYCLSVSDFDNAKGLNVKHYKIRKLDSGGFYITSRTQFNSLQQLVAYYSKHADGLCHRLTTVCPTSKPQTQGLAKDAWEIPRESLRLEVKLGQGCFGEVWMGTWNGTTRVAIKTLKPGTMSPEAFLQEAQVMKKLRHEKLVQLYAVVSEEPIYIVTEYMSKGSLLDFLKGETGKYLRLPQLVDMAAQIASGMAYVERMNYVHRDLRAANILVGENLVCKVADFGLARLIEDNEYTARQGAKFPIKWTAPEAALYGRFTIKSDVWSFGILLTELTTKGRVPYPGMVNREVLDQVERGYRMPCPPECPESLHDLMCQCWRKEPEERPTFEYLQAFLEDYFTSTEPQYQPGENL

[3] = target: Hepatocyte growth factor receptor (Homo sapiens, UniProt P08581); assay: Inhibition of recombinant c-Met by TR-FRET assay
Sequence of Hepatocyte growth factor receptor (P08581 whole entry): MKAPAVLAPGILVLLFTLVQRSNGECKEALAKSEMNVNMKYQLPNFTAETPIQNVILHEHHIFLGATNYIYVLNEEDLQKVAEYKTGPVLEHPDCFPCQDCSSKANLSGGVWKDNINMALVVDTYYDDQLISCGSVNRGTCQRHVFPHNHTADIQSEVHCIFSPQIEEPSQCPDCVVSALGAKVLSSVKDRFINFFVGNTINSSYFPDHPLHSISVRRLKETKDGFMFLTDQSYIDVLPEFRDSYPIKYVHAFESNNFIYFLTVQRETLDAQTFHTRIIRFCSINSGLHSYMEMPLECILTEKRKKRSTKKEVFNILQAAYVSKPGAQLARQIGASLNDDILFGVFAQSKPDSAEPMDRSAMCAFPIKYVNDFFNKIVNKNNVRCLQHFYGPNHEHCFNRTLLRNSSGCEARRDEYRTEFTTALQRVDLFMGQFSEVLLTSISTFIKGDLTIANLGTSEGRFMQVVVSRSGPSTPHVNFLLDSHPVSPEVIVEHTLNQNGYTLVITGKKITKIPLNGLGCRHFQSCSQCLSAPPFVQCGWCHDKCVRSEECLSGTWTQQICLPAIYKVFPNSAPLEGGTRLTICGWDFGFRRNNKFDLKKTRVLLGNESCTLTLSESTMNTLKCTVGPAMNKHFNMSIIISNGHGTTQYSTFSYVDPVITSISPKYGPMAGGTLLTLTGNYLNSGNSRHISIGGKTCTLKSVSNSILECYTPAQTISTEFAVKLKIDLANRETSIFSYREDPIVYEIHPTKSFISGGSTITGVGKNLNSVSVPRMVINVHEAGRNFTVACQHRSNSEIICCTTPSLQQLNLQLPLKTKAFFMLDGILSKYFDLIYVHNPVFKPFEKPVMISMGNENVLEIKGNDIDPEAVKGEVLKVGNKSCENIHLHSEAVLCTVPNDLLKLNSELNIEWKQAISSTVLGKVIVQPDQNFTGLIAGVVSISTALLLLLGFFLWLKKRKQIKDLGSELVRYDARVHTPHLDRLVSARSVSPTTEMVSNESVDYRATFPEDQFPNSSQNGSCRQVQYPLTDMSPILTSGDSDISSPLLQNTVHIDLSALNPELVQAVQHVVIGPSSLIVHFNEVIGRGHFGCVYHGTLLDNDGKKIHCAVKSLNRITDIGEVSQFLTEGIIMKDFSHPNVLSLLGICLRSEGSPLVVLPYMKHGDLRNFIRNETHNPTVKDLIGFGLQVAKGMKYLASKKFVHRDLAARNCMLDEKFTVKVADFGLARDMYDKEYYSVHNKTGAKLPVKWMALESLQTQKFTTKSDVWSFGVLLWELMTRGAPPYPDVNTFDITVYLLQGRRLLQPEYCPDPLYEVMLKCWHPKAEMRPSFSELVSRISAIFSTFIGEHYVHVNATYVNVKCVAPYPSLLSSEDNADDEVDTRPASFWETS

[4] = target: Tyrosine-protein kinase Yes (Homo sapiens, UniProt P07947); assay: Inhibition of recombinant YES by TR-FRET assay; how it was run: as §1
[5] = target: Insulin receptor (Homo sapiens, UniProt P06213); assay: Inhibition of recombinant InsR by TR-FRET assay
[6] = target: Cyclin-dependent kinase 1 (Homo sapiens, UniProt P06493); assay: Inhibition of recombinant CDK1 by IMAP assay
How it was run: (§2)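 Recombinant enzyme mixed with test compound and substrate peptide/ATP solution, incubated 90 min at 30 °C; enzyme quantity, ATP, substrate and cation set per kinase. IMAP reagent then added for 5 min at room temperature, and peptide phosphorylation quantified by fluorescence polarization.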

[7] = target: Ephrin type-A receptor 2 (Homo sapiens, UniProt P29317); assay: Inhibition of recombinant EphA2 by TR-FRET assay; how it was run: as §1
[8] = target: T1, Protein kinase C beta type (Homo sapiens, UniProt P05771); assay: Inhibition of recombinant PKCbeta1 by IMAP assay; how it was run: as §2
T1 sequence (P05771 whole entry): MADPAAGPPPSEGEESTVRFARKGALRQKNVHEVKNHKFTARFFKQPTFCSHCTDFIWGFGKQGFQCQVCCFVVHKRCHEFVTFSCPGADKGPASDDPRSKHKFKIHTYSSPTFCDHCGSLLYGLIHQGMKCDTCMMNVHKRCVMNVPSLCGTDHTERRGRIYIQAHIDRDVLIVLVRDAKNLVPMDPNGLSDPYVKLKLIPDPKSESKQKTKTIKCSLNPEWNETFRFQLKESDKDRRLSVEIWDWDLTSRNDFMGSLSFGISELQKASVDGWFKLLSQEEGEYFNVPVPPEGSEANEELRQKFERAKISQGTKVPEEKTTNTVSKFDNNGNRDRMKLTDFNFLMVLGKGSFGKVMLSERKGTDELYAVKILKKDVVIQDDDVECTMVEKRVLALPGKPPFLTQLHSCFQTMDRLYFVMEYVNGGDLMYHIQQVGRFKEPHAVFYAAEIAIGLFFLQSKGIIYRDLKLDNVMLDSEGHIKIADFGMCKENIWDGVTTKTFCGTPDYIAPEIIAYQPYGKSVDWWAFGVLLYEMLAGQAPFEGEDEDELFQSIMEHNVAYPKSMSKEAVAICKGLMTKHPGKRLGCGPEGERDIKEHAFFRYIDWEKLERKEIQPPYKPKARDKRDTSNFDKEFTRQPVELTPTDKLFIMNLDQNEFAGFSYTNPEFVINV

[9] = target: T2, Receptor-type tyrosine-protein kinase FLT3 (Homo sapiens, UniProt P36888); assay: Inhibition of recombinant Flt3 by TR-FRET assay; how it was run: as §1
T2 sequence (P36888 whole entry): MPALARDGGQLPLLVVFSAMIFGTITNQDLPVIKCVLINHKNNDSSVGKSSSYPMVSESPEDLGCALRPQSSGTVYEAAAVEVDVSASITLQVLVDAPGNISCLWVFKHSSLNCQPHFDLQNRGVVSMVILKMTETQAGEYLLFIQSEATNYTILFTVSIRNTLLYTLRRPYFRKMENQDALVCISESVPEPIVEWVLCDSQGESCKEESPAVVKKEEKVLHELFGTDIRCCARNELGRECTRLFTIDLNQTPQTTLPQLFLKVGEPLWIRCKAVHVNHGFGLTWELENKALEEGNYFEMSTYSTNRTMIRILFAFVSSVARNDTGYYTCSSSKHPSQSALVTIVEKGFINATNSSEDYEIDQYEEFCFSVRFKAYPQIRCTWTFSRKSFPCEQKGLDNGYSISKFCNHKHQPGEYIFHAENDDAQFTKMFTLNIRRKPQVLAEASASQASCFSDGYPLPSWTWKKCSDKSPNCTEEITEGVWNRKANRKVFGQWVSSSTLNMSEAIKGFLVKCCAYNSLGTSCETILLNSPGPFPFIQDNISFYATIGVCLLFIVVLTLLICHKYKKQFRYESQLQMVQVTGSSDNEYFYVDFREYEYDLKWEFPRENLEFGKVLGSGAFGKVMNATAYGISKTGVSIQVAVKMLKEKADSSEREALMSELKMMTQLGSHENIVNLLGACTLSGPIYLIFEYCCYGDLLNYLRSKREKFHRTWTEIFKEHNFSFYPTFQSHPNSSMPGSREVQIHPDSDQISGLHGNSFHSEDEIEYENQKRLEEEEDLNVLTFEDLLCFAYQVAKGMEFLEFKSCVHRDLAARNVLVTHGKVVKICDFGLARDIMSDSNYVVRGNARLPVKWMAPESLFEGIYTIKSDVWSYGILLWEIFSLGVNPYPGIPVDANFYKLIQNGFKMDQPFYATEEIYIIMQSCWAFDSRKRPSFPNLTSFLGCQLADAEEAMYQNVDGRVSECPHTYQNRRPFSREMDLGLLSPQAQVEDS

[10] = Inhibition of recombinant PDGFR by TR-FRET assay; how it was run: as §1
[11] = target: Tyrosine-protein kinase Lck (Homo sapiens, UniProt P06239); assay: Inhibition of recombinant LCK by TR-FRET assay
[12] = target: Cyclin-dependent kinase 2 (Homo sapiens, UniProt P24941); assay: Inhibition of recombinant CDK2 by IMAP assay; how it was run: as §2
[13] = target: RAC-alpha serine/threonine-protein kinase (Homo sapiens, UniProt P31749); assay: Inhibition of recombinant AKT1 by IMAP assay; how it was run: as §2
Sequence of RAC-alpha serine/threonine-protein kinase (P31749 whole entry): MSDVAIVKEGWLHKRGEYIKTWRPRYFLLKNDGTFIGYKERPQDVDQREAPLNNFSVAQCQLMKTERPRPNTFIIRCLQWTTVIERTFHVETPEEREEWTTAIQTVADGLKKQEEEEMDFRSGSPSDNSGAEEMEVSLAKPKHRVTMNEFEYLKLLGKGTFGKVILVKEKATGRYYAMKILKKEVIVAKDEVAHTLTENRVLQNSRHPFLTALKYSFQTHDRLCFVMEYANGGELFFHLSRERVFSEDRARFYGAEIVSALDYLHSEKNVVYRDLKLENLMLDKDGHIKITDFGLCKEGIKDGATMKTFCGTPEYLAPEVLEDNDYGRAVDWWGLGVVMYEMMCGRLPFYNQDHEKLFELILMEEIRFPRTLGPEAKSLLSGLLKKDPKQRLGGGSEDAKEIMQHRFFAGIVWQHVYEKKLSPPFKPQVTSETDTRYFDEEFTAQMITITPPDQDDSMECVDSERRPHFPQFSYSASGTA

[14] = target: T3, Aurora kinase A (Homo sapiens, UniProt O14965); assay: Inhibition of recombinant Aurora A by IMAP assay; how it was run: as §2
T3 sequence (O14965 whole entry): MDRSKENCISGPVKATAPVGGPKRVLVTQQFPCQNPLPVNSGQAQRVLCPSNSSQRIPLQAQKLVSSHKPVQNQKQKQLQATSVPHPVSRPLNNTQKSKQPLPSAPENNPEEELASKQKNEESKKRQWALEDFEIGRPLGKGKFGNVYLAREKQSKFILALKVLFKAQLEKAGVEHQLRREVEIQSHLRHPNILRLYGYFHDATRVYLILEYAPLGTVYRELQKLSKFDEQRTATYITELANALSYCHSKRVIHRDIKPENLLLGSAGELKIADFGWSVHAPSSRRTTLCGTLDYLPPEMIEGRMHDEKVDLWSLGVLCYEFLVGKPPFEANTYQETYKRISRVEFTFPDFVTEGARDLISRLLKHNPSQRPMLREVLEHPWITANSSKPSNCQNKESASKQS

[15] = Inhibition of recombinant PKA by IMAP assay; how it was run: as §2
[16] = Solubility in fasted state simulated intestinal fluid; format: physicochemical
[17] = target: Macrophage-stimulating protein receptor (Homo sapiens, UniProt Q04912); assay: Inhibition of recombinant RON by TR-FRET assay; how it was run: as §1
[18] = target: Tyrosine-protein kinase Fyn (Homo sapiens, UniProt P06241); assay: Inhibition of recombinant Fyn by TR-FRET assay; how it was run: as §1
[19] = target: Fibroblast growth factor receptor 2 (Homo sapiens, UniProt P21802); assay: Inhibition of recombinant FGFR2 by TR-FRET assay; how it was run: as §1
[20] = target: Protein-tyrosine kinase 6 (Homo sapiens, UniProt Q13882); assay: Inhibition of recombinant BRK by TR-FRET assay; how it was run: as §1
Sequence of Protein-tyrosine kinase 6 (Q13882 whole entry): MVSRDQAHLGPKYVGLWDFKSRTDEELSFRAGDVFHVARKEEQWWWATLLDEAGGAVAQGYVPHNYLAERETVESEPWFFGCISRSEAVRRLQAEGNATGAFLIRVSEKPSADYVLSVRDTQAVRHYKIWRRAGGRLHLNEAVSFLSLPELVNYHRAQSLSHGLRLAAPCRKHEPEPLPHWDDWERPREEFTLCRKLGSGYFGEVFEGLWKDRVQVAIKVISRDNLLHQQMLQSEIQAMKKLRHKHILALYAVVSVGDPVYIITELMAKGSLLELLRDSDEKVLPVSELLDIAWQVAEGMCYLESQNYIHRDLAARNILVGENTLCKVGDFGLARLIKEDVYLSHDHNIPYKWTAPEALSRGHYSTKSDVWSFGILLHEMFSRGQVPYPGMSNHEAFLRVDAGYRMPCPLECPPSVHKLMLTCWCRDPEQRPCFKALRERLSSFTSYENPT

[21] = target: Insulin-like growth factor 1 receptor (Homo sapiens, UniProt P08069); assay: Inhibition of recombinant IGF1R by TR-FRET assay; how it was run: as §1
[22] = target: Tyrosine-protein kinase ABL1 (Homo sapiens, UniProt P00519); assay: Inhibition of recombinant Abl by TR-FRET assay; how it was run: as §1
[23] = target: Protein kinase C alpha type (Homo sapiens, UniProt P17252); assay: Inhibition of recombinant PKCalpha by IMAP assay; how it was run: as §2
[24] = target: Mast/stem cell growth factor receptor Kit (Homo sapiens, UniProt P10721); assay: Inhibition of recombinant Kit by TR-FRET assay; how it was run: as §1
[25] = target: Leukocyte tyrosine kinase receptor (Homo sapiens, UniProt P29376); assay: Inhibition of recombinant LTK by TR-FRET assay; how it was run: as §1
[26] = target: T4, Tyrosine-protein kinase receptor UFO (Homo sapiens, UniProt P30530); assay: Inhibition of recombinant AXL by TR-FRET assay; how it was run: as §1
T4 sequence (P30530 whole entry): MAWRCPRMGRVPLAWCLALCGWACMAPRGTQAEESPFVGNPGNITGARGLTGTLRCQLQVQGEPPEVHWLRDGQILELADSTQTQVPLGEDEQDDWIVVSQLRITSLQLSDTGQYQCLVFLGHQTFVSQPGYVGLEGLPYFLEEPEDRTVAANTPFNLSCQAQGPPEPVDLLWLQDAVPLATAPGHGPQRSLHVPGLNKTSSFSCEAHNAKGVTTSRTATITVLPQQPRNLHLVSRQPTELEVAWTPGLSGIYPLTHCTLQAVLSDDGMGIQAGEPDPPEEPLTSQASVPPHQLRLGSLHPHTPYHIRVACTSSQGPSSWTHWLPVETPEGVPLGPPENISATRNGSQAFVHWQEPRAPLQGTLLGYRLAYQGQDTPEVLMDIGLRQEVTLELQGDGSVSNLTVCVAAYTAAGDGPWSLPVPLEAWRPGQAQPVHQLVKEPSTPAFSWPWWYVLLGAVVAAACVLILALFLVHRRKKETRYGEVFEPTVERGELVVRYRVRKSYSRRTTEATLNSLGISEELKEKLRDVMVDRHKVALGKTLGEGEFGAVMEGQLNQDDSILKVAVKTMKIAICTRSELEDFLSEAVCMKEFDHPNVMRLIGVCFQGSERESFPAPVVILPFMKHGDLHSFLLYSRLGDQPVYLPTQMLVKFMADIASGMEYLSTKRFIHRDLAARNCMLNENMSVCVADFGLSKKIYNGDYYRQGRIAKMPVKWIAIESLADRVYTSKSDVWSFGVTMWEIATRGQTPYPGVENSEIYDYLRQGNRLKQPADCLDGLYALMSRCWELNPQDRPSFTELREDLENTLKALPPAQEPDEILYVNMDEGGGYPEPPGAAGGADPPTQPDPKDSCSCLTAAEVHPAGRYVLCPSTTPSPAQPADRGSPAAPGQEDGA

[27] = target: T1, Protein kinase C beta type; assay: Inhibition of recombinant PKCbeta2 by IMAP assay; how it was run: as §2
[28] = test system: MKN-45; assay: Cytotoxicity against human MKN45 cells after 96 hrs by WST8 assay; format: functional, cell-based; details: MKN-45, 96 h
How it was run: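 Tumour cells exposed to a range of compound concentrations for 96 h; cytotoxicity read with WST-8 cell counting kit.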

Sequence of Vascular endothelial growth factor receptor 2 (P35968 whole entry): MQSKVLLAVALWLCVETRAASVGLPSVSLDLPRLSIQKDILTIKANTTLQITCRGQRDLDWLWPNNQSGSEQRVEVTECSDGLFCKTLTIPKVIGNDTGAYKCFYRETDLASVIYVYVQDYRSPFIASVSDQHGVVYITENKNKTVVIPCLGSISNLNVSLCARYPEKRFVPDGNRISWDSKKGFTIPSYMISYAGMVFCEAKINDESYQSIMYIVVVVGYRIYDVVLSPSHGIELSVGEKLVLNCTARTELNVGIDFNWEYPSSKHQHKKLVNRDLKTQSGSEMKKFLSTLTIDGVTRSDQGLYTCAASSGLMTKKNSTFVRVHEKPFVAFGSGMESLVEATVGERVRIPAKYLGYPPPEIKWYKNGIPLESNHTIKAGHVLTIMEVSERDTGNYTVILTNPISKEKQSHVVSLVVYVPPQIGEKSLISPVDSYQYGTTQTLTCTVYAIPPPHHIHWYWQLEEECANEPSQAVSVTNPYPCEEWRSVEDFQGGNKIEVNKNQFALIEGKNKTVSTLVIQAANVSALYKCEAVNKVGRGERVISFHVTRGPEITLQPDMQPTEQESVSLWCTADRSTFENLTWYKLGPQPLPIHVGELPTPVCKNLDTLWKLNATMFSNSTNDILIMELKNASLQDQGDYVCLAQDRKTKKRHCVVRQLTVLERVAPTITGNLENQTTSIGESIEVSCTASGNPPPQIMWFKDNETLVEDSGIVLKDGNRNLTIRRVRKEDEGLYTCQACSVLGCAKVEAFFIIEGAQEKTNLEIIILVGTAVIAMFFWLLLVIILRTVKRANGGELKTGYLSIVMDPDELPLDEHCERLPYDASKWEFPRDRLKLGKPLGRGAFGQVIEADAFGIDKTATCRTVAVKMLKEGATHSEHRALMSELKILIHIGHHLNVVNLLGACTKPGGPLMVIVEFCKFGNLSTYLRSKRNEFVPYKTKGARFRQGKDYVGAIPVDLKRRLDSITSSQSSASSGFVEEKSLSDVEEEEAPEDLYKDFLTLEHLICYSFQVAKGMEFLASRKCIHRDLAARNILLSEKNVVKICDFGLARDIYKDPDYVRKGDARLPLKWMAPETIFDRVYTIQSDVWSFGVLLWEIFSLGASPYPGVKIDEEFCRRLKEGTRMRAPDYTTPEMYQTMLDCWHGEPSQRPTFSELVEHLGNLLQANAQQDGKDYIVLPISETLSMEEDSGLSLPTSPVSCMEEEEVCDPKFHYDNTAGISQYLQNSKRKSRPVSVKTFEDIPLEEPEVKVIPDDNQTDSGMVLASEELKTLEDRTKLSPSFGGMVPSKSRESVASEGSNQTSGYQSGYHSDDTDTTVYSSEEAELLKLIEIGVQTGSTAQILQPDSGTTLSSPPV

SMILES: CC(Oc1ccc2ncccc2c1)c1c(Cl)ccc(F)c1Cl (racemic)
IC50 [1]: 32 µM
IC50 [2]: > 50 µM
IC50 [3]: 0.453 µM

SMILES: C[C@@H](Oc1ccc2ncc(/C=C/C(N)=O)cc2c1)c1c(Cl)ccc(F)c1Cl
IC50 [4]: 26 µM
IC50 [5]: > 50 µM
IC50 [6]: > 50 µM
IC50 [7]: 4.4 µM
IC50 [8]: > 50 µM
IC50 [1]: 11 µM
IC50 [9]: 32 µM
IC50 [10]: > 50 µM
IC50 [11]: 14 µM
IC50 [12]: > 50 µM
IC50 [13]: > 50 µM
IC50 [14]: 6.4 µM
IC50 [15]: > 50 µM
solubility [16]: < 13 µg/mL
IC50 [17]: 0.45 µM
IC50 [18]: 28 µM
IC50 [19]: 6.9 µM
IC50 [20]: 32 µM
IC50 [21]: > 50 µM
IC50 [22]: 10 µM
IC50 [23]: > 50 µM
IC50 [24]: > 50 µM
IC50 [25]: 18 µM
IC50 [26]: 0.57 µM
IC50 [27]: > 50 µM

SMILES: CC(Oc1ccc2ncc(/C=C/C(N)=O)cc2c1)c1c(Cl)ccc(F)c1Cl (racemic)
IC50 [1]: 26 µM
IC50 [2]: > 50 µM
IC50 [28]: 0.35 µM

SMILES: CC(Oc1ccc2ncc(CCC(N)=O)cc2c1)c1c(Cl)ccc(F)c1Cl (racemic)
IC50 [1]: 50 µM
IC50 [2]: > 50 µM
IC50 [28]: 4.4 µM
IC50 [3]: 0.205 µM

SMILES: CC(Oc1ccc2ncc(/C=C/C(=O)N(C)C)cc2c1)c1c(Cl)ccc(F)c1Cl (racemic)
IC50 [1]: > 50 µM
IC50 [2]: > 50 µM
IC50 [28]: 0.61 µM
IC50 [3]: 0.059 µM

Now from value to compound, other results behind:

IC50 [1]: 33 µM
IC50 [2]: 46 µM
IC50 [3]: 0.368 µM
SMILES: CC(Oc1ccc2ncc(/C=C/CN)cc2c1)c1c(Cl)ccc(F)c1Cl (racemic)
IC50 [28]: 4.3 µM

IC50 [1]: > 50 µM
IC50 [2]: > 50 µM
SMILES: CNC(=O)/C=C/c1cnc2ccc(OC(C)c3c(Cl)ccc(F)c3Cl)cc2c1 (racemic)
IC50 [28]: 0.24 µM

IC50 [1]: > 50 µM
IC50 [2]: > 50 µM
IC50 [3]: 0.094 µM
SMILES: CC(Oc1ccc2ncc(/C=C/C(=O)O)cc2c1)c1c(Cl)ccc(F)c1Cl (racemic)
IC50 [28]: 10.2 µM

IC50 [4]: > 50 µM
IC50 [6]: > 50 µM
IC50 [7]: > 50 µM
IC50 [8]: > 50 µM
IC50 [1]: 23 µM
IC50 [9]: 46 µM
IC50 [10]: > 50 µM
IC50 [11]: > 50 µM
IC50 [12]: > 50 µM
IC50 [2]: 22 µM
IC50 [13]: > 50 µM
IC50 [14]: > 50 µM
IC50 [15]: > 50 µM
IC50 [17]: 3.6 µM
IC50 [18]: > 50 µM
IC50 [19]: 24 µM
IC50 [20]: > 50 µM
IC50 [21]: > 50 µM
IC50 [22]: > 50 µM
IC50 [24]: 41 µM
IC50 [25]: > 50 µM
IC50 [26]: 14 µM
IC50 [27]: > 50 µM
IC50 [3]: 0.13 µM
SMILES: C[C@@H](Oc1ccc2ncccc2c1)c1c(Cl)ccc(F)c1Cl

IC50 [1]: > 50 µM
IC50 [2]: 20 µM
IC50 [3]: 1.2 µM
SMILES: C[C@H](Oc1ccc2ncccc2c1)c1c(Cl)ccc(F)c1Cl
